Source: publication PMC4357494 (Journal of molecular biology, 2014)
Blank lines part the entries; values can stand above or below the molecule they belong to. Where a SMILES comes first, the peptide text is derived from it.

Tests used:
[1] = tested on: Bcl-2 3256 cells (Bcl-2 dependent)
[2] = tested on: Mcl-1 2640 cells (Mcl-1 dependent); assay: BH3 profiling, Mcl-1 2640; assay type: cell-based, murine; details: 5 μM peptide
How it was run: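 Myc-driven murine leukemia line, Mcl-1 dependent, grown in RPMI 1640 with 10% FBS and […] 2-mercaptoethanol. Permeabilized cells at 2×10^4/well, triplicate wells, exposed to peptides including 5 μM. JC-1 read-out; depolarization expressed as percentage relative to FCCP (full) and DMSO (none). At least three biological replicates.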

Mcl-1 (residues 172-327) = Mcl-1 (residues 172-327) (Homo sapiens, UniProt Q07820); assay: Fluorescence polarization binding assay, Mcl-1; details: for competition with fluorescently labeled Bim-BH3 for binding to Mcl-1 (in words): FP competition
How it was run: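 E. coli-expressed Mcl-1 (residues 172-327) in competition FP: 20 mM sodium phosphate, 50 mM NaCl, 1 mM EDTA, 0.001% Triton X, 5% DMSO, pH 7.8, 25 °C. Serially diluted unlabeled peptide plus 10 nM fluorescein tracer, 15 min, then protein. Tracer is 18-mer Bim-BH3 with 50 nM Mcl-1, or 23-mer Hrk-BH3 with 500 nM Mcl-1.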

Bcl-xL = assay: Yeast-surface display, dual color fluorescence binding with competitors; design: species or system human; details: 100-fold excess of each competitor, yeast-displayed peptide
How it was run: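 Yeast displaying BH3 peptides incubated with 10 nM Bcl-xL plus 1 μM each of Mcl-1, Bfl-1, Bcl-2 and Bcl-w, competitors premixed. Proteins are E. coli-expressed human constructs. Detection uses primary and labeled secondary antibodies: FITC marks peptide expression, APC marks receptor binding. Flow cytometry with 488 and/or 561 nm excitation.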

[3] = target: primary human platelets (Bcl-xL dependent) (Homo sapiens, UniProt Q07817); details: primary human platelet samples
Bcl-xL (residues 1-209) [4] = target: T1, Bcl-xL (residues 1-209) (Homo sapiens, UniProt Q07817); assay: Fluorescence polarization competition binding assay, Bcl-xL
Bcl-w (residues 1-164) = target: T2, Bcl-w (residues 1-164) (Homo sapiens, UniProt Q92843); assay: Fluorescence polarization competition binding assay, Bcl-w
T2 sequence (Q92843 1-164): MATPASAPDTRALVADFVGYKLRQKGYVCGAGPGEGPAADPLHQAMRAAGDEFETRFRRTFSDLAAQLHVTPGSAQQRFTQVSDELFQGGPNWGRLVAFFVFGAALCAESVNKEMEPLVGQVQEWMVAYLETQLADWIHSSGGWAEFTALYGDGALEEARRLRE
How it was run: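 E. coli-expressed Bcl-w (residues 1-164), 50 nM final, competed against 10 nM N-terminal fluorescein 18-mer Bim-BH3. Unlabeled peptide serially diluted and premixed with tracer 15 min before protein. Buffer: 20 mM sodium phosphate, 50 mM NaCl, 1 mM EDTA, 0.001% Triton X, 5% DMSO, pH 7.8, 25 °C.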

DHL10 cells = assay: BH3 profiling, DHL10; assay type: cell-based; details: Bax- and Bak-deleted cell line
How it was run: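 Test peptides (N-acetylated, C-amidated) titrated onto permeabilized Su-DHL10 cells (RPMI 1640, 10% FBS), 2×10^4 cells/well, triplicate wells per concentration. JC-1 fluorescence gives membrane-potential loss, normalized as 1 – [(Dsample–DFCCP)/(DDMSO–DFCCP)] against FCCP and DMSO. EC50 from global fit with linked baselines; at least three biological replicates, 2-3 days of culture apart.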

Bcl-2 (residues 1-217) [5] = target: T3, Bcl-2 (residues 1-217) (Homo sapiens, UniProt P10415); assay: Fluorescence polarization competition binding assay, Bcl-2
How it was run: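 Human Bcl-2 (residues 1-217), expressed in E. coli. Buffer: 20 mM sodium phosphate, 50 mM NaCl, 1 mM EDTA, 0.001% Triton X, 5% DMSO, pH 7.8, 25 °C. Competition: test peptide serially diluted, 10 nM fluorescein Bim-BH3 added, 15 min at RT, then 50 nM Bcl-2 (final). Anisotropy read over 2-48 h, then curves fit. Direct: titrated protein, 10 nM probe, read 4-24 h.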

[6] = target: MDA-MB-231 cells (Bcl-xL dependent) (Homo sapiens, UniProt Q07817)
[7] = target: OCI-Ly1 cells (Bcl-2 dependent) (Homo sapiens, UniProt P10415)
Bcl-2 (residues 1-217) [8] = target: T3, Bcl-2 (residues 1-217); assay: fluorescence polarisation
Bcl-xL (residues 1-209) [9] = target: T1, Bcl-xL (residues 1-209); assay: fluorescence polarisation
Bcl-xL (residues 1-209) [10] = target: Bcl-xL (residues 1-209) (human, UniProt Q07817-1 1-209); assay: fluorescence polarisation
Bcl-2 (residues 1-217) [11] = target: Bcl-2 (residues 1-217) (human, UniProt P10415 1-217); assay: fluorescence polarisation
[12] = FP competition with fluorescein 18-residue Bim-BH3

T1 sequence (Q07817 1-209): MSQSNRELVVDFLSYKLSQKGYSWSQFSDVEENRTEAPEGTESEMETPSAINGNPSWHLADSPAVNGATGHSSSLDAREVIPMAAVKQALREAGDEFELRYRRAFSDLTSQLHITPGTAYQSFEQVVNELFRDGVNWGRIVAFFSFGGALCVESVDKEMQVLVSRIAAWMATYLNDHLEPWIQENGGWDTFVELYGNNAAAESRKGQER
Chain of Mcl-1 (residues 172-327) (Q07820 172-327): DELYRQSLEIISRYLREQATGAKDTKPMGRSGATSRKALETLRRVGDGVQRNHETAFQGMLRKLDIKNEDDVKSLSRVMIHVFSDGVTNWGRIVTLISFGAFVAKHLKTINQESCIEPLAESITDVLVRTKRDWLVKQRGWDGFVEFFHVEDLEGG
T3 sequence (P10415 1-217): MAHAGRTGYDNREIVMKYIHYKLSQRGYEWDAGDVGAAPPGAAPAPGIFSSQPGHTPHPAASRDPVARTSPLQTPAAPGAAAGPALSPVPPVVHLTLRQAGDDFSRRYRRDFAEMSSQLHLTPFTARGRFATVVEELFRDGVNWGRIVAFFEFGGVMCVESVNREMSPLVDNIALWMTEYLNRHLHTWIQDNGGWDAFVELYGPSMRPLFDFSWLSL
Chain of OCI-Ly1 cells (Bcl-2 dependent) (P10415 whole entry, the tested form may be a part): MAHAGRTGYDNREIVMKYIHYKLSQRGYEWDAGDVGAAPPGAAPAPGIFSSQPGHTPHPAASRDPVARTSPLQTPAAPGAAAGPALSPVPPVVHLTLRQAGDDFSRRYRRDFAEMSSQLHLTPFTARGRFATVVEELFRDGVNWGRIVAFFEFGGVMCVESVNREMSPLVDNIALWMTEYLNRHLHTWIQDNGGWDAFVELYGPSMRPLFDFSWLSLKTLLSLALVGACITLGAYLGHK
Chain of primary human platelets (Bcl-xL dependent) (Q07817 1-209): as the sequence (Q07817 1-209) above
Chain of Bcl-xL (residues 1-209) (human, UniProt Q07817-1 1-209) (Q07817 1-209): as above
Chain of MDA-MB-231 cells (Bcl-xL dependent) (Q07817 1-209): as above
Chain of Bcl-2 (residues 1-217) (human, UniProt P10415 1-217) (P10415 1-217): as the sequence (P10415 1-217) above

Molecule: CC[C@H](C)[C@H](NC(=O)[C@H](CCC(=O)O)NC(=O)[C@H](CCCNC(=N)N)NC(=O)[C@H](C)NC(=O)[C@H](Cc1c[nH]c2ccccc12)NC(=O)[C@H](CCC(N)=O)NC(C)=O)C(=O)NCC(=O)N[C@@H](C)C(=O)N[C@@H](CCC(N)=O)C(=O)N[C@@H](CC(C)C)C(=O)N[C@@H](CCCNC(=N)N)C(=O)N[C@@H](CCCNC(=N)N)C(=O)N[C@@H](CCSC)C(=O)N[C@@H](C)C(=O)N[C@@H](CC(=O)O)C(=O)N[C@@H](CC(=O)O)C(=O)N[C@@H](CC(C)C)C(=O)N[C@@H](CC(N)=O)C(=O)N[C@@H](C)C(=O)N[C@@H](CCC(N)=O)C(=O)N[C@@H](Cc1ccc(O)cc1)C(=O)N[C@@H](CCC(=O)O)C(=O)N[C@@H](CCCNC(=N)N)C(N)=O [Puma, reference compound]
EC50 [1]: 663 ± 223 nM
depolarization in the Mcl-1 dependent line (in words) [2]: strong response

Molecule: Bim-BH3 with the point mutation E2gG (peptide)
fold weaker binding than Bim-BH3 (Bcl-2 (residues 1-217) [8]): 7 fold
Ki (Bcl-xL (residues 1-209) [9]): < 0.1 nM

Molecule: Bim-BH3 with the point mutation I2dY (peptide)
fold weaker binding than Bim-BH3 (Bcl-2 (residues 1-217) [8]): 5 fold
Ki (Bcl-xL (residues 1-209) [9]): < 0.1 nM

Molecule: Bim-BH3 with the point mutation I3dF (peptide)
Ki (Bcl-xL (residues 1-209) [9]): < 0.1 nM

Molecule: Bim-BH3 with the point mutation R3bK (peptide)
Ki (Bcl-xL (residues 1-209) [9]): < 0.1 nM

Molecule: Hrk-BH3, unlabeled 23-residue peptide
Ki (Bcl-xL (residues 1-209) [9]): 10 nM

Molecule: Puma-BH3, unlabeled 23-residue peptide
Ki (Bcl-xL (residues 1-209) [9]): 2 nM

Molecule: Ac-WAAQRYGRELRRMSDEFVDSFKK-NH2 [Bad-BH3, unlabeled 23-residue peptide]
Ki (Bcl-xL (residues 1-209) [10]): ≤ 0.1 nM

Molecule: Ac-IWYAQGLKRFGDEFNAYK-NH2 (designed binder) [Y4eK_18]
Ki (Bcl-xL (residues 1-209) [10]): ~2 nM
fold weaker binding than XXA1_Y4eK (Bcl-2 (residues 1-217) [11]): ~5 fold

Further lines, with some results ahead:

EC50 [1]: 540 ± 183 nM
competition with fluorescently labeled Bim-BH3 for binding to Mcl-1 (in words) (Mcl-1 (residues 172-327)): Neither XXA1 nor XXA1_G2gE could compete
depolarization of platelets (in words) [3]: potent depolarization
Ki (Bcl-xL (residues 1-209) [4]): ≤ 0.1 nM
affinity for Bcl-xL (in words) (Bcl-xL (residues 1-209) [4]; [12]): sub-nanomolar
weakening of binding to Bcl-w relative to Bim-BH3 (Bcl-w (residues 1-164); four mutations combined): ~ 150 fold
Kd (Bcl-2 (residues 1-217) [5]): ~17 nM
Molecule: CC[C@H](C)[C@H](NC(=O)[C@H](CCC(=O)O)NC(=O)[C@@H]1CCCN1C(=O)[C@H](CCCNC(=N)N)NC(C)=O)C(=O)N[C@@H](Cc1c[nH]c2ccccc12)C(=O)N[C@@H](Cc1ccc(O)cc1)C(=O)N[C@@H](C)C(=O)N[C@@H](CCC(N)=O)C(=O)NCC(=O)N[C@@H](CC(C)C)C(=O)N[C@@H](CCCCN)C(=O)N[C@@H](CCCNC(=N)N)C(=O)N[C@@H](Cc1ccccc1)C(=O)NCC(=O)N[C@@H](CC(=O)O)C(=O)N[C@@H](CCC(=O)O)C(=O)N[C@@H](Cc1ccccc1)C(=O)N[C@@H](CC(N)=O)C(=O)N[C@@H](C)C(=O)N[C@@H](Cc1ccc(O)cc1)C(=O)N[C@@H](Cc1ccc(O)cc1)C(=O)N[C@@H](C)C(=O)N[C@@H](CCCNC(=N)N)C(N)=O [XXA1] (Ac-RPEIWYAQGLKRFGDEFNAYYAR-NH2)
binding to Bcl-xL in the presence of competitor pro-survival proteins (Bcl-xL): robust binding
non-specific pore forming activities (DHL10 cells): None
depolarization in the Mcl-1 dependent line (in words) [2]: low amount of depolarization

EC50 [1]: 141 ± 50 nM
Ki (Mcl-1 (residues 172-327)): ~31 nM
competition with fluorescently labeled Bim-BH3 for binding to Mcl-1 (in words) (Mcl-1 (residues 172-327)): Neither XXA1 nor XXA1_G2gE could compete
depolarization of platelets (in words) [3]: potent depolarization
potency relative to Bad [6]: ~ 7 fold
binding to Bcl-xL relative to XXA1 (in words) (Bcl-xL (residues 1-209) [4]; FP competition with 23-mer fluorescently labeled Bim-BH3): bound more tightly than XXA1
binding to Bcl-w (in words) (Bcl-w (residues 1-164); [12]): bound tighter than XXA1
binding to Bcl-2 (in words) (Bcl-2 (residues 1-217) [5]; [12]): bound tighter than XXA1
Molecule: CC[C@H](C)[C@H](NC(=O)[C@H](CCC(=O)O)NC(=O)[C@@H]1CCCN1C(=O)[C@H](CCCNC(=N)N)NC(C)=O)C(=O)N[C@@H](Cc1c[nH]c2ccccc12)C(=O)N[C@@H](Cc1ccc(O)cc1)C(=O)N[C@@H](C)C(=O)N[C@@H](CCC(N)=O)C(=O)N[C@@H](CCC(=O)O)C(=O)N[C@@H](CC(C)C)C(=O)N[C@@H](CCCCN)C(=O)N[C@@H](CCCNC(=N)N)C(=O)N[C@@H](Cc1ccccc1)C(=O)NCC(=O)N[C@@H](CC(=O)O)C(=O)N[C@@H](CCC(=O)O)C(=O)N[C@@H](Cc1ccccc1)C(=O)N[C@@H](CC(N)=O)C(=O)N[C@@H](C)C(=O)N[C@@H](Cc1ccc(O)cc1)C(=O)N[C@@H](Cc1ccc(O)cc1)C(=O)N[C@@H](C)C(=O)N[C@@H](CCCNC(=N)N)C(N)=O [XXA1_G2gE] (Ac-RPEIWYAQELKRFGDEFNAYYAR-NH2)
non-specific pore forming activities (DHL10 cells): None
depolarization in the Mcl-1 dependent line (in words) [2]: low amount of depolarization

weaker response than XXA1_Y4eK [7]: 3-4 fold
reduction of affinity for Bcl-xL relative to XXA1_Y4eK (Bcl-xL (residues 1-209) [4]): ~ 18 fold
weaker binding to Bcl-2 than parent XXA1_Y4eK (Bcl-2 (residues 1-217) [5]): ~ 5 fold
Molecule: CC[C@H](C)[C@H](NC(C)=O)C(=O)N[C@@H](Cc1c[nH]c2ccccc12)C(=O)N[C@@H](Cc1ccc(O)cc1)C(=O)N[C@@H](C)C(=O)N[C@@H](CCC(N)=O)C(=O)NCC(=O)N[C@@H](CC(C)C)C(=O)N[C@@H](CCCCN)C(=O)N[C@@H](CCCNC(=N)N)C(=O)N[C@@H](Cc1ccccc1)C(=O)NCC(=O)N[C@@H](CC(=O)O)C(=O)N[C@@H](CCC(=O)O)C(=O)N[C@@H](Cc1ccccc1)C(=O)N[C@@H](CC(N)=O)C(=O)N[C@@H](C)C(=O)N[C@@H](Cc1ccc(O)cc1)C(=O)N[C@@H](CCCCN)C(N)=O [Y4eK_18] (Ac-IWYAQGLKRFGDEFNAYK-NH2)

weaker response than XXA1_Y4eK [7]: 3-4 fold
Ki (Bcl-xL (residues 1-209) [4]): 0.4 nM
Ki (Bcl-2 (residues 1-217) [5]): 430 nM
specificity for Bcl-xL over Bcl-2 (Bcl-2 (residues 1-217) [5]; ratio of FP binding constants): ~ 1000 fold
Molecule: CC[C@H](C)[C@H](NC(=O)[C@H](CCC(=O)O)NC(=O)[C@@H]1CCCN1C(=O)[C@H](CCCNC(=N)N)NC(C)=O)C(=O)N[C@@H](Cc1c[nH]c2ccccc12)C(=O)N[C@@H](Cc1ccc(O)cc1)C(=O)N[C@@H](C)C(=O)N[C@@H](CCC(N)=O)C(=O)NCC(=O)N[C@@H](CC(C)C)C(=O)N[C@@H](CCCCN)C(=O)N[C@@H](CCCNC(=N)N)C(=O)N[C@@H](Cc1ccccc1)C(=O)NCC(=O)N[C@@H](CC(=O)O)C(=O)N[C@@H](CCC(=O)O)C(=O)N[C@@H](Cc1ccccc1)C(=O)N[C@@H](CC(N)=O)C(=O)N[C@@H](C)C(=O)N[C@@H](Cc1ccc(O)cc1)C(=O)N[C@@H](CCCCN)C(N)=O [Y4eK_21] (Ac-RPEIWYAQGLKRFGDEFNAYK-NH2)
